In article PMC4024982 (International Journal of Nanomedicine, 2014):

Legend:
Assay type in all cases: in vivo, Sprague Dawley rats
[1] = test system: TIMP-1; assay: Immunofluorescence staining of knee joint sections; details: 6 weeks after injection; diffuse positive staining in control
How it was run: (§1)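 OA knees in female 12-week-old SD rats (ACL/MCL transection plus medial meniscectomy), injected intra-articularly with 0.2 mL at 3 weeks post-surgery, uninjected controls. Joints harvested 6 weeks post-injection and formalin-fixed. Sections immunostained for MMP-9, caspase-8, TIMP-1 and collagen II using Alexa Fluor 488/594 secondary antibodies, DAPI counterstain, then examined by fluorescence microscopy.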

[2] = test system: rat knee osteoarthritis model; assay: Histological analysis, modified Mankin scoring; details: 6 weeks after injection; scale 0–4; negative control 2.5±0.3
[3] = test system: caspase-8; assay: Immunofluorescence staining of knee joint sections; details: 6 weeks after injection; diffuse positive staining in control
How it was run: as §1

[4] = test system: rat knee osteoarthritis model; assay: Micro-CT analysis of OA knee joints; details: 6 weeks after injection
How it was run: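 Hind limbs from OA rats (female, 12-week-old SD; ACL/MCL transection with medial meniscectomy) given 0.2 mL intra-articular injection 3 weeks post-surgery, or left uninjected. Harvested 6 weeks post-injection and formalin-fixed. Micro-CT: 80 kVp, 500 μA, 0.21 s scan, 30 calibrations, 30.74 mm fields of view. BMD measured at the lateral femoral condyle. OA graded semiquantitatively by osteophytes and joint destruction.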

Substance: Ac-KLDLKLDLKLDL-NH2 [SAP, Ac-KLDLKLDLKLDL-NH2]
- TIMP-1 immunofluorescence staining [1]: decreased expression
- Alcian blue staining component of modified Mankin score (proteoglycan content) [2]: 0.5±0.3
- caspase-8 immunofluorescence staining [3]: decreased expression
- bone mineral density (lateral femoral condyle, micro-CT) ([4]; control 1,067.0±12.2): 1,033.3±17.4
- Number of animals in each osteoarthritis grade: Grade 1 ([4]; micro-CT): 1
- Number of animals in each osteoarthritis grade: Grade 2 ([4]; micro-CT): 0
- Number of animals in each osteoarthritis grade: Grade 3 ([4]; micro-CT): 2
- Number of animals in each osteoarthritis grade: Grade 4 ([4]; micro-CT): 1
